Compound activity (PubChem BioAssay)
TRPC6 activator – activators of mouse TRPC6 channel. Q61143. HEK293-TRPC6 membrane potential dye fluorescence; hits give high values. B-score at 10 µM. actives 0.13% (n = 310,000). AID 2550;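 active = B-score of the integrated fluorescence ratio above library mean plus 3 SD, and starting fluorescence ratio within library mean plus 5 SD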;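 note: higher score means more depolarization so channel activation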
TRPC4 agonist – activators of mouse TRPC4 channel; Q9QUQ5; HEK293 TRPC4beta/mu-opioid, Fluo4 calcium fluorescence; hits give high values; B-score at 10 µM; actives 0.49% (n = 310,000);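 active = B-score above 5 SD of library B-scores, and initial fluorescence ratio not above library mean plus 5 SD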;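 note: positive B-score marks a calcium rise read as TRPC4 activation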
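Material: TRPC4beta and mu-opioid receptor HEK293 stable cells | Incubation: 45 min room-temperature Fluo4 loading, 110 s read | Detection: Kinetic Fluo4 calcium fluorescence | Measure: Integrated baseline-normalised fluorescence ratio, converted to per-well B score | Benchmarks: Low control buffer alone, high control maximal DAMGO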
TRPC4 potent – allosterically enhances the mouse TRPC4 cation channel. Q9QUQ5. HEK293 TRPC4beta/mu-opioid, DAMGO EC20, Fluo-4 Ca2+ flux; hits give high values. B-score at 10 µM. actives 0.42% (n = 310,000). AID 2227;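 active = B-score of calcium response area above 5 SD of library B-scores, with initial fluorescence ratio within 5 SD of library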;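 note: B-score of integrated fluorescence ratio over time as area under calcium response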
TRPC6 inh – mouse TRPC6 channel inhibition; Q61143; HEK293-TRPC6, membrane potential dye, ACh-evoked depolarization; hits give low values; B-score at 10 µM; actives 1.1% (n = 310,000); AID 2553;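 active = B-score under library mean minus 3 SD, initial fluorescence not abnormally high, positive integrated signal ratio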;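 note: B-score derived from integrated fluorescence ratio over the kinetic read; more negative B-score means stronger inhibition of depolarization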
TRPC4 inh – TRPC4 (mouse) channel inhibition; AID 2247; Q9QUQ5; actives 0.39% (n = 300,000); HEK293 TRPC4beta/mu-opioid, DAMGO-evoked Fluo4 calcium flux; hits give low values; B-score at 10 µM;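 active = B-score over 3 SD under the library average, no early fluorescence shift, positive overall ratio signal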
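Assay system – HEK293 line stably carrying TRPC4beta and mu-opioid receptor · Doses – single dose · Detection – Fluo4 calcium-dye fluorescence, kinetic read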
TRPC4 sel inh 2 – mouse TRPC4 off-target activity of TRPC6 inhibitors, second screen | shares compounds with TRPC6 inh | HEK293 TRPC4/MOR, membrane potential dye fluorescence; channel activated by saturating DAMGO dose | inhibition, % at 10 µM | actives 42% (n = 920) | AID 2776;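 active = compounds whose fluorescence signal differed from control wells by over 3 SD, either direction, in both duplicate plates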
TRPC4 spec – tests whether TRPC6 inhibitors also affect mouse TRPC4 | shares compounds with TRPC6 inh | HEK293 TRPC4/mu-opioid, membrane potential fluorescence | activity change, negative = inhibition, % at 10 µM | actives 61% (n = 920);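 active = rise or fall in signal beyond 3 SD of buffer-only wells in both replicate plates, either sign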;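 note: integrated kinetic ratio of fluorescence range over baseline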
HEK293 MPD ctr 2-1 – second counter-screen for TRPC6 inhibitors: parental HEK293 cells | shares compounds with TRPC6 inh | parental HEK293 membrane potential dye fluorescence; maximal acetylcholine challenge after compound addition | signal change vs control, % at 10 µM | actives 31% (n = 920);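 active = membrane potential signal moving either way by over 3 SD of the maximum-effect control, in both duplicate plates, meaning non-specific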
HEK293 MPD ctr-1 – checks TRPC6 inhibitor effects in parental HEK293 cells. shares compounds with TRPC6 inh. actives 60% (n = 920). parental HEK293 membrane potential dye fluorescence. membrane potential signal change, % at 10 µM;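 active = membrane potential signal shifting up or down by more than 3 SD of buffer-only wells, on both duplicate plates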
HEK293 MPD ctr-2 – checks TRPC6 modulator effects in parental HEK293 cells | shares compounds with TRPC6 inh | AID 488924 | membrane potential dye fluorescence | membrane potential signal change, % at 10 µM | actives 51% (n = 2,400);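 active = membrane potential signal moves up or down beyond 5 SD from buffer-only wells, on both duplicate plates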
HEK293 MPD ctr 2-2 – second check of TRPC6 modulator effects in parental HEK293 cells. shares compounds with TRPC6 inh. membrane potential dye fluorescence; after compound, maximal acetylcholine stimulation. inhibition, % at 10 µM. actives 14% (n = 2,400). AID 488926;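 active = membrane potential signal drops by more than 5 SD from the mean control signal, in both duplicate plates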;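 note: plate controls were acetylcholine ECmax control wells for no effect and buffer only wells for full effect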
TRPC4/MOR mod – selectivity of TRPC6 modulators against mouse TRPC4 | shares compounds with TRPC6 inh | HEK293 TRPC4/mu-opioid, membrane potential fluorescence | percent change from control (negative = decrease, positive = increase), % at 10 µM | actives 69% (n = 2,400);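 active = membrane potential signal moved up or down beyond 5 SD of buffer control wells, in both duplicate plates, actives on both sides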;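 note: plate controls were assay buffer wells for no effect and DAMGO maximal-effect wells for full effect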
TRPC4 ctr inh 2 – mouse TRPC4 off-target activity of TRPC6 modulators, second screen; shares compounds with TRPC6 inh; HEK293 TRPC4/mu-opioid, membrane potential dye fluorescence; stimulated with maximal-effect DAMGO; inhibition, % at 10 µM; actives 55% (n = 2,400); AID 488928;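 active = drop in membrane potential signal beyond 5 SD of the control wells in both duplicate plates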;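 note: TRPC4 counter screen for TRPC6 hits run under conditions tuned for TRPC6 not TRPC4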
TRPC6 block conf – mouse TRPC6 inhibitor confirmation. inhibition, % at 10 µM. shares compounds with TRPC6 inh. HEK293-TRPC6, membrane potential dye, ACh-evoked depolarization. AID 488960. actives 43% (n = 3,300);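 active = fluorescence ratio falls more than 5 SD below the full-stimulation control mean, in both duplicate runs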;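 note: integrated fluorescence ratio of peak minus minimum over baseline after agonist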
TRPC6 act confirm – mouse TRPC6 activator confirmation. shares compounds with TRPC6 inh. actives 11% (n = 2,800). activation, % at 10 µM. HEK293-TRPC6 membrane potential dye fluorescence, FDSS. AID 488961;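 active = ratio signal rise beyond 5 SD above unstimulated control wells' mean, seen in both duplicate runs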;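 note: plate controls were buffer EC0 wells for no effect and acetylcholine ECmax response for full effect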
* marks the source's active call; other numbers are inactive results; i = inactive; . = not tested or not shown. A selection: hits, their analogues and other compounds. The true share with any hit is near 2.3%.

SMILES	TRPC6 activator	TRPC4 agonist	TRPC4 potent	TRPC6 inh	TRPC4 inh	HEK293 MPD ctr-2	HEK293 MPD ctr 2-2	TRPC4/MOR mod	TRPC4 ctr inh 2	TRPC6 block conf	TRPC6 act confirm	others
Cc1cccc(C)c1Nc1c(-c2ccc(N3CCOCC3)cc2)nc2cnccn12	i	i	i	-8.33*	i	-235.5%*	i	-42.0%*	92.0%*	75.0%*	i
Cc1ccc(C2=NCCn3nc4cc([N+](=O)[O-])ccc4c32)cc1	i	i	i	i	i	.	.	.	.	.	.
O=c1c2ccccc2sc2ccc(NCCCN3CCOCC3)cc12	34.1*	i	i	i	i	939.5%*	i	190.5%*	79.5%*	.	365.0%*
O=C(CN1CCS(=O)(=O)CC1)N/N=C/c1cccc(C(F)(F)F)c1	i	i	i	-5.35*	i	i	i	i	i	i	i
Cc1nc(N2CCN(c3ccccc3O)CC2)c2c(-c3ccccc3)csc2n1	i	i	i	i	i	.	.	.	.	.	.
CCOC(=O)c1sc2nc3c(SCC(=O)O)cc(C(=O)c4cc(F)ccc4O)cn3c(=O)c2c1C	i	i	i	i	i	.	.	.	.	.	.
Cc1cccc2sc(N(CCCN(C)C)C(=O)c3ccco3)nc12	i	i	i	-6.78*	i	.	.	.	.	99.4%*	i	TRPC4 sel inh 2=24.0%*;TRPC4 spec=-19.4%*;HEK293 MPD ctr 2-1=9.0%*;HEK293 MPD ctr-1=i
COc1cccc(CNS(=O)(=O)c2ccc3c(c2)oc(=O)n3C)c1	i	i	i	i	i	.	.	.	.	.	.
O=C(NCC(=O)N(c1cccc(F)c1)C(C(=O)NC1CCCC1)c1ccco1)c1ccco1 (configuration not stated)	i	i	i	i	i	.	.	.	.	.	.
CC1CCCN(C(=O)c2ccc(-c3ccccc3Cl)o2)C1 (configuration not stated)	i	i	i	-5.09*	i	i	i	15.0%*	i	i	.
Cc1cccc(NC(=O)C2CC3CCC2C3)c1C (configuration not stated)	i	i	i	i	i	.	.	.	.	.	.
N=c1c(C(=O)NCc2ccco2)cc2c(=O)n3ccccc3nc2n1CC1CCCO1 (configuration not stated)	i	i	i	i	i	.	.	.	.	.	.
COc1ccc(-n2cc(CNC3CCC(O)CC3)c(-c3cccc(F)c3)n2)cc1 (configuration not stated)	i	i	i	-8.29*	i	.	.	.	.	i	i	TRPC4 sel inh 2=i;TRPC4 spec=i;HEK293 MPD ctr 2-1=i;HEK293 MPD ctr-1=i
CC1(C)NC(=O)N(CC(O)CN(c2cccc([N+](=O)[O-])c2)S(=O)(=O)c2ccccc2)C1=O (configuration not stated)	i	i	i	i	i	.	.	.	.	.	.
CC(=O)Nc1ccc(N2C(=O)c3ccc(C(=O)Nc4nnc(SCc5ccc(F)cc5)s4)cc3C2=O)cc1	i	i	i	i	i	.	.	.	.	.	.
CCCCOc1ccccc1NC(=O)CSc1nnnn1C(C)(C)C	12.4*	i	i	i	i	187.0%*	i	38.5%*	i	.	114.0%*
CC(=O)c1c(C)nc2cc(Cl)ccc2c1N	i	i	i	-5.85*	i	-65.5%*	i	-12.0%*	32.5%*	i	i
CCC[N+]1(CC#CC(O)(c2ccccc2)C2CCCCC2)CCCCC1 (configuration not stated)	i	i	i	i	i	.	.	.	.	.	.
CCN1C(=O)/C(=C/C=C2\N(CC)c3cc(S(=O)(=O)N(C)C)ccc3N2c2ccccc2)SC1=S	16.3*	i	20*	i	i	365.5%*	i	87.0%*	i	i	i
Cc1ccccc1OCC(=O)N/N=C1\SCC(=O)N1Cc1ccccc1	i	i	i	i	i	.	.	.	.	.	.
CCOc1ccc(NC(=O)CN(C)C(=O)c2cn3ccccc3n2)cc1OCC	i	i	i	i	i	.	.	.	.	.	.
Cc1cccc2sc(N(CCCN(C)C)C(=O)c3ccc(Cl)s3)nc12	i	i	i	-6.61*	i	.	.	.	.	67.3%*	i	TRPC4 sel inh 2=42.5%*;TRPC4 spec=-14.3%*;HEK293 MPD ctr 2-1=i;HEK293 MPD ctr-1=i
CC(=O)Nc1sc(/C(C#N)=C/c2ccc(Cl)c(Cl)c2)nc1-c1ccc(C)cc1	12.6*	i	i	i	i	254.5%*	i	45.5%*	i	i	75.5%*
O=C(NC(=S)N(Cc1ccccc1)c1ccccn1)C1CC1	i	i	i	i	i	.	.	.	.	.	.
Cc1cc(C)cc(NC(=O)CSc2nnnn2-c2cccnc2)c1	i	i	i	i	i	.	.	.	.	.	.
O=C(CSc1nnnn1C1CCCCC1)Nc1ccc2c(c1)OCO2	i	i	i	-8.67*	i	.	.	.	.	i	i	TRPC4 sel inh 2=i;TRPC4 spec=i;HEK293 MPD ctr 2-1=i;HEK293 MPD ctr-1=i
C=CCOc1ccc(Cl)cc1CNC1CCCC1	i	i	i	-7.29*	-6*	321.0%*	83.0%*	76.5%*	91.0%*	71.5%*	.
